# GalR3 antagonist: human GalR3 antagonism. hit rate 0.44% among 360,000. O60755. inhibition, % at 3 µM. HEK293 GalR3-CNG cAMP membrane potential fluorescence; galR3 body fused to GalR1 C-terminus;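 active means inhibition above the screen-wide average plus 3 SD, cut at about 13% in these data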;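 further: forskolin and galanin both at EC90 stimulate the cells; cAMP rise reported by CNG channel membrane potential dye signal; 0% = forskolin plus galanin with DMSO and 100% = forskolin alone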
# Target sequence (O60755 1-299 limits assumed): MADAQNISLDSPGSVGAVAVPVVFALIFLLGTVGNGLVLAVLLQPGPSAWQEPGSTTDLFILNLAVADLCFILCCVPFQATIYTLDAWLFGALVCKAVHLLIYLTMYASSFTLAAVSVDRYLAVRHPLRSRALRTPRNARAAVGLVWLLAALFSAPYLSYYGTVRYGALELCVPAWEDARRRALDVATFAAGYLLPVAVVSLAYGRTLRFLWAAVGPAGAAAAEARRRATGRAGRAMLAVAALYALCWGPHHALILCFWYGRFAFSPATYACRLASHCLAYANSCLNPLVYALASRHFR
# V-ATPase pH: regulators of yeast V-ATPase proton transport. response, % at 10 µM. hit rate 0.37% among 350,000. S. cerevisiae, pHLuorin cytosolic pH fluorescence; in the data active means response mostly above about 7.3%, no sharp cut-off; inactive means mostly below about 5.4%; further: actives read high
# GAA850 FXN act: frataxin GAA850 promoter activation | hit rate 0.56% among 360,000 | HEK293 lucGAA850 FXN promoter luciferase reporter, 24 h; percent of 10 µM SAHA response | activation, % at 6 µM;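 active means activation above the average of all compounds screened plus 3 SD, cutoff fixed separately per campaign, cut at about 7.5% in these data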;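 further: 0% = DMSO wells and 100% = 10 µM SAHA wells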
# HIV Env fusion: inhibitors of HIV Env-mediated cell fusion | inhibition, % at 12.3 µM | HeLa-JRFL Env/CEM21 cell fusion, luciferase | hit rate 1.1% among 360,000;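 active means mean replicate inhibition score of at least 50 and every replicate individually at or above 50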;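 further: 0% = plate neutral controls and 100% = maraviroc near 300 nM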
# NR2E3 ag-1: agonists of human NR2E3 nuclear receptor; CHO-S Gal4-NCOR/VP16-NR2E3 two-hybrid, luciferase; hit rate 0.35% among 360,000; Q9Y5X4; inhibition of corepressor binding, % at 3.98 µM;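 active means inhibition above the mean of all tested compounds plus 3 SD, cut at about 70% in these data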;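 further: 0% = DMSO with NR2E3 transfected cells and 100% = cells lacking NR2E3 construct; higher means lower luciferase signal from less NR2E3 corepressor binding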
# NR2E3 ag-2: agonists of human nuclear receptor NR2E3; inhibition of corepressor binding, % at 4.78 µM; hit rate 0.12% among 320,000; GST-NR2E3/biotin-RetCOR TR-FRET, 1536-well; Q9Y5X4; AID 2300;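 active means percent inhibition above the cutoff of mean plus 3 SD of all tested compounds, set per screening campaign, cut at about 20% in these data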;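 further: 0% = DMSO wells and 100% = biotin wells as full block of FRET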
#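 Test system – NR2E3–RetCOR corepressor complex · Quantity – NR2E3 fusion 1.35 nM · Buffer or medium – Tris pH 7.5 · Incubation – Compound–protein incubation for 5 h at 4 °C · Technique – TR-FRET, Eu(K)-anti-GST donor, streptavidin-D2 acceptor, ex 340, em 617/671 nm · Evaluation – percent inhibition of 671/617 nm emission ratio versus biotin and DMSO controls · Plate – 1536-well format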
# An asterisk follows results filed as active; · = not tested or not shown; ! = not active in a repeat; [ ] = another dose, or the depositor's remark. Compounds with a hit are over-represented: about 2.2% of the library has one in this group of screens.
SMILES,GalR3 antagonist,V-ATPase pH,GAA850 FXN act,HIV Env fusion,NR2E3 ag-1,NR2E3 ag-2
COc1cc(Cl)ccc1OCc1cc(C(=O)NCC(C)c2ccccc2)no1 (stereo not drawn),-6,-1,3,0,-11,0
CCc1ccc(NCCC(=O)c2ccc(Br)cc2)cc1,·,15*,0,·,-11,5
CCOc1ccccc1NC(=O)NC1CCCc2ccccc21 (stereo not drawn),1,0,2,59*,-35,2
Nc1ccc(C(=O)N/N=C/c2sc(N3CCOCC3)nc2-c2ccccc2)cc1,-1,6,2,-56,-20,-4
Cn1c2ccccc2c(=O)c2cc(C#Cc3ccc(N)cc3)ccc21,-4,0,5,-56,-57,3
COc1ccc(-c2nn(-c3ccccc3)cc2/C=N/N2C(=O)CSC2=S)cc1,2,3,2,67*,-18,5
CCS(=O)(=O)c1ccc(N=Nc2ccc(O)c3ncccc23)c(OC)c1,-6,-4,0,66*,-27,·
COC(=O)C[C@@H]1C[C@H]2c3cc(NS(=O)(=O)c4ccc(OC)cc4)ccc3O[C@H]2[C@H](CO)O1,·,·,·,0[16.7 µM],·,·
COc1ccc2cc3cc(C(=O)NCCc4ccc(OC)c(OC)c4)oc3nc2c1,-7,1,-10,68*,6,2
O=C(NCc1cccs1)C(Cc1ccccc1)NS(=O)(=O)c1cccs1 (stereo not drawn),-4,1,-1,55*,-8,0
CO[C@H]1CN(C)C(=O)c2cc(NS(=O)(=O)c3ccc(Cl)cc3)ccc2OC[C@@H](C)N(C)C[C@@H]1C,·,·,·,61*[16.7 µM],·,·
COc1cccc(-c2cn(CC[C@@H]3CC[C@@H](NS(=O)(=O)Cc4ccccc4)[C@@H](CO)O3)nn2)c1,·,·,·,9[16.7 µM],·,·
Cc1ccc(S(=O)(=O)N(C)C[C@H]2Oc3ccc(NS(=O)(=O)c4ccccc4)cc3C(=O)N([C@@H](C)CO)C[C@H]2C)cc1,·,·,·,-16[16.7 µM],·,·
N#C/C(=C\c1ccccc1[N+](=O)[O-])C(=O)NC1CCCCC1,-7,1,2,6,-5,1
CSc1cccc(NC(=O)C2CCCN2S(=O)(=O)c2ccc(Br)s2)c1 (stereo not drawn),-5,3,0,60*,0,-2
CCCCCc1ccc(-c2cn(Cc3cccc(OC)c3)nn2)cc1,-7,-1,-2,·,15,2
COCC(=O)N[C@H]1CC[C@H](CC(=O)NCc2ccccc2OC)O[C@@H]1CO,·,·,·,-11[16.7 µM],·,·
N#CC(C#N)=C1C=C2C=C(N3CCCCCC3)CCC2CC1 (stereo not drawn),-2,234*,3,12,-16,·
CN1C(=O)c2cc(NC(=O)c3cccs3)ccc2OC[C@H]2O[C@H](CC(=O)NCC3CC3)CC[C@@H]21,·,·,·,-5[16.7 µM],·,·
O=C(NCC[C@@H]1CC[C@@H](NS(=O)(=O)c2cccc(F)c2)[C@H](CO)O1)C1CCCC1,·,·,·,-24[16.7 µM],·,·
C/C(=N\NC(=S)Nc1cccc(C)c1)c1ccco1,-7,-1,5,-22,34,2
CCCCNc1c(-c2ccc(SC3CCCCC3)c(OC)c2)nc2ccc(C)cn12,-6,-5,-1,45,0,·
COc1cccc(-c2cnc3c(NC=O)cc(-c4cc(OC)c(OC)c(OC)c4)cn23)c1,-1,·,4,-6,23,·
N#Cc1c(-c2ccccc2)nc(SCC(=O)N(c2ccccc2)c2ccccc2)[nH]c1=O,-5,-1,1,9,-40,4
O=C(Nc1cccc(N=Cc2cc(Cl)cc(Br)c2O)c1)c1ccco1,1,-8,1,11,-19,1
SMILES,GalR3 antagonist,V-ATPase pH,GAA850 FXN act,HIV Env fusion,NR2E3 ag-1,NR2E3 ag-2
O=C(N[C@H]1C=C[C@@H](CC(=O)N2CCc3ccccc3C2)O[C@H]1CO)C1CCC1,·,·,·,-2[16.7 µM],·,·
FC(F)(F)c1nc(N2CCCC2)ncc1-c1nnnn1-c1ccc(Cl)cc1,-3,-2,-5,58*,40,3
N/C(=N\OC(=O)COc1ccc(Br)cc1Cl)c1ccccn1,-2,22*,-2,-99,-132,-2
CN(C)c1ccc(C=c2c3cc(O)ccc3n3c2cc(-c2ccccc2)[n+]3C)cc1,-4,-1,-2,64*,-4,·
CC(C)(C)CC(C)(C)N=C1Nc2ccccc2NC12C[C@H]1CCC(=O)N3CC[C@@H](C2)[C@@H]13 (stereo partly drawn),-7,-2,-7,-64,-17,·
Cc1ccc2[nH]c3c(=O)[nH]ncc3c2c1,-11,4,1,66*,-57,0
Fc1ccc(-n2c(CN3CCCCC3)n[nH]c2=S)cc1,-6,14*,-3,15,-2,1
COc1ccccc1CNc1nc(NCCOc2ccccc2Cl)c2sccc2n1,-7,·,-1,72*,27,·
Nc1cc(S(=O)(=O)N2CCOCC2)ccc1N1CCCCC1,0,6,0,-10,3,·
C[C@H]1CN([C@@H](C)CO)S(=O)(=O)c2ccc(-c3ccc(F)cc3)cc2O[C@H]1CN(C)Cc1cccc(F)c1,·,·,·,62*[16.7 µM],·,·
COC(=O)C[C@@H]1CC[C@H](NC(=O)Nc2ccc(C(F)(F)F)cc2)[C@H](CO)O1,·,·,·,6[16.7 µM],·,·
CC1(Cc2ccccc2OC(F)(F)F)C(=O)Nc2cc(-c3ccccc3Cl)ccc21 (stereo not drawn),-7,·,5,56*,4,·
CC(C)(C)OC(=O)[C@H](Cc1ccccc1)NC(=O)c1nc[nH]c1C(=O)N[C@@H](Cc1ccccc1)C(=O)OC(C)(C)C,-6,2,1,74*,28,-1
O=C(NCCCn1ccnc1)C(=O)NCC(c1ccco1)N1CCN(c2ccc(F)cc2)CC1 (stereo not drawn),13*,4,2,-8,24,3
O=C(OCc1nnc(-c2ccc([N+](=O)[O-])cc2)o1)c1ccc(F)c(S(=O)(=O)N2CCOCC2)c1,-2,17*,-2,-7,8,·
O=C(CSc1nnc(COc2ccc(Cl)cc2)o1)N(c1ccccc1)C1CCS(=O)(=O)C1 (stereo not drawn),-8,0,-1,65*,6,·
O=C1c2ccccc2-n2c1nc1ccccc1c2=O,-7,-1,2,·,46,3
Cc1nn(Cc2c(F)c(F)c(F)c(F)c2F)c(C)c1NC(=O)c1cccc(COc2ccc(Cl)cc2)c1,-4,-1,-2,63*,-138,-1
Cn1nnnc1Sc1ccc([N+](=O)[O-])cc1Cl,-1,-3,0,-18,-10,2
Cc1ccc(S(=O)(=O)Nc2ccc3c(c2)C(=O)N([C@H](C)CO)C[C@H](C)[C@H](CN(C)C(=O)Nc2ccc(C(F)(F)F)cc2)OCCCC[C@@H](C)O3)cc1,·,·,·,-40[16.7 µM],·,·
Clc1ccc2nc3ccccc3cc2c1,-5,0,3,-44,-6,·
Fc1ccc(-c2nc3c4ccccc4ccn3c2Cc2ccccc2)cc1,-5,1,1,-6,-7,·
CCc1nc2c(OCc3ccc(C(F)(F)F)cc3)cccn2c1N(C)C(=O)c1ccco1,-4,·,-2,57*,22,·

# Assay outcomes (PubChem)
